Laboratory results reported in ChEMBL document CHEMBL5634162, “Cyclohexylalanine-Containing α-Helical Amphipathic Peptide Targets Cardiolipin, Rescuing Mitochondrial Dysfunction in Kidney Injury” (J Med Chem, 2024).
Activity calls are given as the source filed them. The rule behind the calls is not given here. Where a SMILES comes first, the peptide text is derived from it. Bridges are numbered along the chain shown (N, C = ends). Roman numbers before positions name the chains, in order. [ ]: non-standard residue; d: D form. The star is where a group is joined. 5TAMRA = CN(C)c1ccc2c(c1)Oc1cc(N(C)C)ccc1C21OC(=O)c2cc(C(=O)*)ccc21; Cha = N[C@@H](CC1CCCCC1)C(=O)O

Tests used:
[1] = Drug uptake in mitochondria of human HeLa cells transfected with Drp1-eGFP at 100 nM incubated for 3 hrs by confocal microscopy; type: ADME; details: 0.1 µM
Mitochondria = experiment: Inhibition of antimycin A-induced mitochondrial ROS generation in human HeLa cells incubated for 190 mins followed by antimycin A addition measured after 90 mins by MitoSOX probe based analysis; type: functional; details: dose lower […], dose upper 10.0 nM
Procedure, shortened: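 HeLa cells seeded, stained 24 h later with MitoSOX 5 μM for 10 min, washed, HBSS, read on plate reader at 37 °C (Ex/Em 510/580 nm).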

Mus musculus [2] = experiment: Protection against colistin-induced nephrotoxicity in C57BL/6 mouse model assessed as reduction in acute tubular necrosis at 1 mg/kg, ip administered once every other day measured after 7 days by […] analysis; type: functional, organism-based; details: time 7.0 day
Procedure, shortened: (§1)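 Male C57BL/6 mice, 7 weeks: colistin 20 mg/kg sc daily for 7 days, peptide 1 mg/kg ip once every other day, n = 5 per group. Day-7 kidney sections, citrate antigen retrieval, immunohistochemistry with HRP polymer secondary and hematoxylin counterstain; PAS and Masson's trichrome for damage.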

Epithelial cell [3] = experiment: Reversal of H2O2-induced p16 mRNA level in human tubular epithelial cells at 10 to 100 nM by qPCR analysis; type: functional, cell-based; details: dose 10-100 nM
Mus musculus [4] = experiment: Protection against colistin-induced nephrotoxicity in C57BL/6 mouse model assessed as appearance of compact cristae in mitochondria of kidney at 1 mg/kg, ip administered once every other day measured after 7 days by TEM analysis; type: functional, organism-based; details: time 7.0 day
Procedure, shortened: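 Male C57BL/6 mice, 7 weeks, given colistin 20 mg/kg sc daily for 7 days with peptide 1 mg/kg ip once every other day, n = 5 per group; kidney mitochondria examined by TEM.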

HeLa = experiment: Induction of CCCP-reduced ATP production in human HeLa cells incubated for 3 hrs followed by CCCP addition measured after 1 hr by luminescence based analysis; type: functional, cell-based; details: dose 5-20 nM, time 4.0 hrs
Procedure, shortened: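 Cellular ATP measured by luminescence with an ATP detection kit after peptide pretreatment.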

Mus musculus [5] = experiment: Protection against […] C57BL/6 mouse model assessed as reduction in serum creatinine level at 1 mg/kg, ip administered thrice a week prior to induction of bilateral ischemia-reperfusion injury measured after 6 days; type: functional, organism-based; details: time 6.0 day
[6] = Drug localization in lysosomes of human HeLa cells at 100 nM incubated for 3 hrs by NAO probe based analysis; type: ADME, subcellular, Lysosome; details: 0.1 µM
Procedure, shortened: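 HeLa cells given TAMRA-labelled peptide 100 nM for 3 h and cardiolipin stained with NAO (100 nM, 1 h), with or without 20 μM CCCP for 30 min; LysoTracker 50 nM. Confocal images, Pearson r from five independent images (63×) per condition.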

Mus musculus [7] = experiment: Protection against […] C57BL/6 mouse model assessed as reduction in cast formation at 1 mg/kg, ip administered thrice a week prior to induction of bilateral ischemia-reperfusion injury measured after 6 days by IHC analysis; type: functional, organism-based; details: time 6.0 day
Mus musculus [8] = experiment: Protection against colistin-induced nephrotoxicity in C57BL/6 mouse model assessed as reduction in cyt C level at 1 mg/kg, ip administered once every other day measured after 7 days by IHC analysis; type: functional, organism-based; details: time 7.0 day
Procedure, shortened: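 Seven-week-old male C57BL/6 mice got colistin 20 mg/kg SC daily for 7 days plus peptide 1 mg/kg intraperitoneally every other day; groups of n = 5 (control, colistin, colistin + peptide). Kidneys were taken at day 7. Cytochrome C was detected by immunohistochemistry (citrate antigen retrieval, HRP-polymer detection, hematoxylin counterstain). Sections were also stained with PAS and Masson's trichrome to score histologic damage and fibrosis.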

Mus musculus [9] = experiment: Protection against colistin-induced nephrotoxicity in C57BL/6 mouse model assessed as reduction in 8-OHdG level at 1 mg/kg, ip administered once every other day measured after 7 days by IHC analysis; type: functional, organism-based; details: time 7.0 day; procedure, shortened: as §1
Mus musculus [10] = experiment: Protection against […] C57BL/6 mouse model assessed as increase in SOD-1 mRNA level at 1 mg/kg, ip administered thrice a week prior to induction of bilateral ischemia-reperfusion injury measured after 6 days by qPCR analysis; type: functional, organism-based; details: time 6.0 day
[11] = Drug uptake in CCCP-damaged mitochondria of human HeLa cells at 100 nM by MitoTracker probe based assay; type: ADME; details: 16 min, 0.1 µM, TDE = time-dependent effect
Procedure, shortened: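 HeLa cells given TAMRA-labelled peptide 100 nM for 3 h with MitoTracker staining; mitochondria damaged with 20 μM CCCP (30 min) or by CCCP during time-lapse confocal imaging. Red/green Pearson r calculated.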

Epithelial cell [12] = experiment: Inhibition of H2O2-induced intracellular ROS level in human tubular epithelial cells at 20 to 60 nM pretreated for 3 hrs followed by H2O2 addition measured after 30 mins by H2DCFDA staining based analysis; type: functional; details: dose 20-60 nM
Procedure, shortened: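 hTECs seeded, 24 h later given peptide 3 h, then H2O2 1 mM for 30 min; H2DCFDA 25 μM for 30 min, washed, read in HBSS on plate reader at 37 °C (Ex/Em 485/535 nm).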

CC(=O)N[C@@H](CC1CCCCC1)C(=O)N[C@H]1CSSC[C@@H](C(=O)N[C@@H](CCCNC(=N)N)C(N)=O)NC(=O)[C@H](CC2CCCCC2)NC(=O)[C@H](CCCNC(=N)N)NC(=O)[C@H](CCCNC(=N)N)NC(=O)[C@H](CC2CCCCC2)NC(=O)[C@H](CC(C)C)NC(=O)[C@H](CCCNC(=N)N)NC(=O)[C@@H](NC(=O)[C@H](CC2CCCCC2)NC(=O)c2ccc3c(c2)C(=O)OC32c3ccc(N(C)C)cc3Oc3cc(N(C)C)ccc32)CSSC[C@@H](C(=O)N[C@@H](CCCNC(=N)N)C(N)=O)NC(=O)[C@H](CC2CCCCC2)NC(=O)[C@H](CCCNC(=N)N)NC(=O)[C@H](CCCNC(=N)N)NC(=O)[C@H](CC2CCCCC2)NC(=O)[C@H](CC(C)C)NC(=O)[C@H](CCCNC(=N)N)NC1=O (I: Ac-[Cha]CRL[Cha]RR[Cha]CR-NH2 / II: 5TAMRA-[Cha]CRL[Cha]RR[Cha]CR-NH2; disulfide I:2-II:9, I:9-II:2)
Drug uptake [1]: Active | inhibition (Mitochondria): Dose-Dependent Effect | Activity (Mus musculus [2]): Active | Activity (Epithelial cell [3]): Active | Activity (Mus musculus [4]): Active | Activity (HeLa): Dose-Dependent Effect | Activity (Mus musculus [5]): Active | Drug uptake [6]: Active | Activity (Mus musculus [7]): Active | Activity (Mus musculus [8]): Active | Activity (Mus musculus [9]): Active | Activity (Mus musculus [10]): Active | Drug uptake [11]: Tde | inhibition (Epithelial cell [12]): Active
